# Assay results of several laboratories.
# Protocols differ between the studies behind these lines.
# Target: Testis-specific serine/threonine-protein kinase 1 (TSSK1B, Homo sapiens, UniProt Q9BXA7)
# One construct used (Q9BXA7 1-367): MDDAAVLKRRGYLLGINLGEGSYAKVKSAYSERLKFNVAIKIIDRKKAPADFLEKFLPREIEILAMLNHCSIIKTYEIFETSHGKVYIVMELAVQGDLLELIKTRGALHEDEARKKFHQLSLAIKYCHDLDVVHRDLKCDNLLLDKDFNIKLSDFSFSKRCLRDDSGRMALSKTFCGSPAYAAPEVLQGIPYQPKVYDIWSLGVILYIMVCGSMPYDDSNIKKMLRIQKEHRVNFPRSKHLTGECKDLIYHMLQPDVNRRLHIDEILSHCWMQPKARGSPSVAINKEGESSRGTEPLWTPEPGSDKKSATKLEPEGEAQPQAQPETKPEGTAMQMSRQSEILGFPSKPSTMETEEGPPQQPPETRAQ
SMILES,assay,setting,quantity,value
COc1ncccc1-c1cnn2ccc(N3CCN(C(=O)OC(C)C)CC3)nc12,"binding, competition with immobilised ligand",1 µM,remaining binding,54%
COc1cc(Nc2ncc(F)c(Nc3ccc4c(n3)NC(=O)C(C)(C)O4)n2)cc(OC)c1OC,binding,10 µM,inhibition,97%
N#CC1(c2ccccn2)CCN(Cc2cc(C(=O)O)c(=O)n3ccccc23)CC1,"cell-free assay, competition with immobilised ligand",1 µM,remaining binding,74%
Cc1nn(C)cc1-c1nc2c(N3CCN(Cc4ccc(Cl)cc4)CC3)c(Cl)cnc2[nH]1,"binding, competition with immobilised ligand",1 µM,remaining binding,100%
Cn1cc(-c2cc(F)cc(N3CCn4c(cc5c4CCCC5)C3=O)c2CO)cc(Nc2ccc(N3CCN(C4COC4)CC3)cn2)c1=O,"enzyme activity, inhibitor",0.1 µM,inhibition,9%
Cn1cncc1[C@@](O)(COc1ccc(C#N)cc1-c1ccc(OC(F)(F)F)cc1)c1ccc(C#N)cc1,"cell-free assay, competition with immobilised ligand",1 µM,remaining binding,70%
O=c1[nH]c2ccccc2n1C1CCN(Cc2ccc(-c3[nH]c4cc5ncnc5cc4nc3-c3ccccc3)cc2)CC1,cell-free assay,0.5 µM,remaining signal,96.5%
Cn1cc(-c2cccc(N3CCc4c(sc5c4CC(C)(C)C5)C3=O)c2CO)cc(Nc2ccncn2)c1=O,"enzyme activity, inhibitor",1 µM,inhibition,5%
Nc1ncc(-c2nc(N3CCOCC3)nc(N3CCOCC3)n2)c(C(F)F)n1,"binding, competition with immobilised ligand",10 µM,remaining binding,100%
CC(C)(C)c1cc(C=C(C#N)C#N)cc(Br)c1O,"enzyme activity, inhibitor",0.5 µM,remaining activity,95.6%
